{
  "source": "paper PMC5035790",
  "about": "(Annals of Oncology, 2016)",
  "assay_type_in_all_cases": "in vivo, human",
  "key": {"[1]": {"experiment": "Plasma pharmacokinetics of copanlisib", "settings": "human, plasma, intravenous"}, "plasma glucose": {"system": "plasma glucose", "experiment": "Plasma glucose and insulin pharmacodynamics", "settings": "33 of 51; blood glucose >200 mg/dl"}, "non-Hodgkin's lymphoma": {"system": "non-Hodgkin's lymphoma", "experiment": "Tumor response by International Working Group response criteria for lymphoma", "settings": "follicular lymphoma (FL), six patients", "how_it_was_run": "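NHL expansion cohort (follicular lymphoma and DLBCL) received 0.8 mg/kg as a 1-h IV infusion on days 1, 8 and 15 of each 28-day cycle, continued until progression or unfavourable risk:benefit. Response was judged by investigator assessment using International Working Group lymphoma criteria.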"}, "advanced solid tumors": {"system": "advanced solid tumors", "experiment": "Tumor response by investigator, modified RECIST version 1.1", "how_it_was_run": "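Solid-tumour patients (dose-escalation cohorts 0.1–1.2 mg/kg, expansion at 0.8 mg/kg) received a 1-h IV infusion on days 1, 8 and 15 of 28-day cycles until progression. Response was by investigator assessment using modified RECIST 1.1. PTEN loss by IHC was defined as 0% tumour cells staining, low as 1% to <5%, and positive as ≥5%.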"}},
  "data": [
    {"smiles": "COc1c(OCCCN2CCOCC2)ccc2c1N=C(NC(=O)c1cnc(N)nc1)N1CCN=C21", "note": "[copanlisib, Copanlisib]", "values": [
      {"measurement": "Cmax", "setting": "[1]; 0.4 mg/kg, cycle 1 day 15, cohort 3, 0.4 mg/kg, n=2, range", "value": "70.1 to 193", "unit": "ng/mL"},
      {"measurement": "Cmax", "setting": "[1]; 0.4 mg/kg, cycle 1 day 15, diabetic expansion, 0.4 mg/kg, n=6, geometric mean (%CV)", "value": 151, "unit": "ng/mL"},
      {"measurement": "half-life", "setting": "[1]; 0.4 mg/kg, t1/2, cycle 1 day 1, cohort 3, 0.4 mg/kg, n=1", "value": 60.6, "unit": "h"},
      {"measurement": "half-life", "setting": "[1]; 0.4 mg/kg, t1/2, cycle 1 day 1, diabetic expansion, 0.4 mg/kg, n=2, value (%)", "value": 34.4, "unit": "h"},
      {"measurement": "Tmax", "setting": "[1]; 0.4 mg/kg, tmax, cycle 1 day 1, cohort 3, 0.4 mg/kg, n=2, range", "value": "0.5 to 1.1", "unit": "h"},
      {"measurement": "Tmax", "setting": "[1]; 0.4 mg/kg, tmax, cycle 1 day 15, cohort 3, 0.4 mg/kg, n=2, range", "value": "0.5 to 1.1", "unit": "h"},
      {"measurement": "Tmax", "setting": "[1]; 0.8 mg/kg", "value": 1, "unit": "h"},
      {"measurement": "concentration at 8 day of cycle 1", "setting": "[1]; 0.8 mg/kg", "value": 4.92, "unit": "ng/mL"},
      {"measurement": "AUC(0-t)", "setting": "[1]; 0.8 mg/kg, AUC(0–25), cycle 1 day 1, MTD 0.8 mg/kg combined, n=41, geometric mean (%CV)", "value": 1590, "unit": "ng·h/mL"},
      {"measurement": "AUC(0-t)", "setting": "[1]; 0.8 mg/kg, AUC(0–25), cycle 1 day 1, NHL expansion, 0.8 mg/kg, n=9, geometric mean (%CV)", "value": 1350, "unit": "ng·h/mL"},
      {"measurement": "AUC(0-t)", "setting": "[1]; 0.8 mg/kg, AUC(0–25), cycle 1 day 1, cohort 4, 0.8 mg/kg, n=7, geometric mean (%CV)", "value": 1600, "unit": "ng·h/mL"},
      {"measurement": "AUC(0-t)", "setting": "[1]; 0.8 mg/kg, AUC(0–25), cycle 1 day 15, MTD 0.8 mg/kg combined, n=35, geometric mean (%CV)", "value": 1570, "unit": "ng·h/mL"},
      {"measurement": "AUC(0-t)", "setting": "[1]; 0.8 mg/kg, AUC(0–25), cycle 1 day 15, NHL expansion, 0.8 mg/kg, n=8, geometric mean (%CV)", "value": 1760, "unit": "ng·h/mL"},
      {"measurement": "AUC(0-t)", "setting": "[1]; 0.8 mg/kg, AUC(0–25), cycle 1 day 15, cohort 4, 0.8 mg/kg, n=6, geometric mean (%CV)", "value": 1480, "unit": "ng·h/mL"},
      {"measurement": "AUC(0-t)", "setting": "[1]; 0.8 mg/kg, AUC(0–tlast), cycle 1 day 1, MTD 0.8 mg/kg combined, n=41, geometric mean (%CV)", "value": 2880, "unit": "ng·h/mL"},
      {"measurement": "AUC(0-t)", "setting": "[1]; 0.8 mg/kg, AUC(0–tlast), cycle 1 day 1, NHL expansion, 0.8 mg/kg, n=9, geometric mean (%CV)", "value": 2710, "unit": "ng·h/mL"},
      {"measurement": "AUC(0-t)", "setting": "[1]; 0.8 mg/kg, AUC(0–tlast), cycle 1 day 1, cohort 4, 0.8 mg/kg, n=7, geometric mean (%CV)", "value": 2940, "unit": "ng·h/mL"},
      {"measurement": "Cmax", "setting": "[1]; 0.8 mg/kg, cycle 1 day 1, MTD 0.8 mg/kg combined, n=41, geometric mean (%CV)", "value": 454, "unit": "ng/mL"},
      {"measurement": "Cmax", "setting": "[1]; 0.8 mg/kg, cycle 1 day 1, cohort 4, 0.8 mg/kg, n=7, geometric mean (%CV)", "value": 293, "unit": "ng/mL"},
      {"measurement": "Cmax", "setting": "[1]; 0.8 mg/kg, cycle 1 day 15, MTD 0.8 mg/kg combined, n=36, geometric mean (%CV)", "value": 463, "unit": "ng/mL"},
      {"measurement": "Cmax", "setting": "[1]; 0.8 mg/kg, cycle 1 day 15, NHL expansion, 0.8 mg/kg, n=8, geometric mean (%CV)", "value": 507, "unit": "ng/mL"},
      {"measurement": "Cmax", "setting": "[1]; 0.8 mg/kg, cycle 1 day 15, cohort 4, 0.8 mg/kg, n=6, geometric mean (%CV)", "value": 370, "unit": "ng/mL"},
      {"measurement": "half-life", "setting": "[1]; 0.8 mg/kg, t1/2, cycle 1 day 1, MTD 0.8 mg/kg combined, n=28, value (%)", "value": 38.2, "unit": "h"},
      {"measurement": "half-life", "setting": "[1]; 0.8 mg/kg, t1/2, cycle 1 day 1, NHL expansion, 0.8 mg/kg, n=8, value (%)", "value": 38.9, "unit": "h"},
      {"measurement": "half-life", "setting": "[1]; 0.8 mg/kg, t1/2, cycle 1 day 1, cohort 4, 0.8 mg/kg, n=4, value (%)", "value": 42.3, "unit": "h"},
      {"measurement": "half-life", "setting": "[1]; 0.8 mg/kg, t1/2, cycle 1 day 1, solid tumors expansion, 0.8 mg/kg, n=16, value (%)", "value": 36.9, "unit": "h"},
      {"measurement": "half-life", "setting": "[1]; 0.8 mg/kg, terminal half-life, MTD 0.8 mg/kg, coefficient of variation 43%", "value": 38.2, "unit": "h"},
      {"measurement": "Tmax", "setting": "[1]; 0.8 mg/kg, tmax, cycle 1 day 1, cohort 4, 0.8 mg/kg, n=7, value (range)", "value": 1.1, "unit": "h"},
      {"measurement": "Tmax", "setting": "[1]; 0.8 mg/kg, tmax, cycle 1 day 15, NHL expansion, 0.8 mg/kg, n=8, value (range)", "value": 0.8, "unit": "h"},
      {"measurement": "AUC(0-t)", "setting": "[1]; 1.2 mg/kg, AUC(0–25), cycle 1 day 1, cohort 5, 1.2 mg/kg, n=2, range", "value": "2510 to 3820", "unit": "ng·h/mL"},
      {"measurement": "AUC(0-t)", "setting": "[1]; 1.2 mg/kg, AUC(0–tlast), cycle 1 day 1, cohort 5, 1.2 mg/kg, n=2, range", "value": "4090 to 5230", "unit": "ng·h/mL"},
      {"measurement": "Cmax", "setting": "[1]; 1.2 mg/kg, cycle 1 day 1, cohort 5, 1.2 mg/kg, n=2, range", "value": "616 to 739", "unit": "ng/mL"},
      {"measurement": "half-life", "setting": "[1]; 1.2 mg/kg, t1/2, cycle 1 day 1, cohort 5, 1.2 mg/kg, n=1", "value": 33, "unit": "h"},
      {"measurement": "Tmax", "setting": "[1]; 1.2 mg/kg, tmax, cycle 1 day 1, cohort 5, 1.2 mg/kg, n=2, range", "value": "0.6 to 1.3", "unit": "h"},
      {"measurement": "non-diabetic patients receiving at least 1 dose of short-acting insulin", "setting": "plasma glucose", "value": 65, "unit": "%"},
      {"measurement": "response rate", "setting": "non-Hodgkin's lymphoma", "value": 100, "unit": "%"},
      {"measurement": "tumor reduction", "setting": "advanced solid tumors; 1 patient with endometrial carcinoma, 0.4 mg/kg cohort, stable disease", "value": "> 25", "unit": "%"},
      {"measurement": "objective response or stable disease for >4 cycles", "setting": "advanced solid tumors; 10 patients without complete PTEN loss", "value": "none"},
      {"measurement": "partial response (PR)", "setting": "advanced solid tumors; 48 patients with solid tumors, 2 patients, 1 confirmed, 1 unconfirmed", "value": 4, "unit": "%"},
      {"measurement": "complete response (CR)", "setting": "advanced solid tumors; 48 patients with solid tumors, one patient", "value": 2, "unit": "%"},
      {"measurement": "disease progression by clinical judgment", "setting": "advanced solid tumors; 48 patients with solid tumors, seven patients", "value": 15, "unit": "%"},
      {"measurement": "patients with stable disease ≥6 cycles", "setting": "advanced solid tumors; of the 15 patients with stable disease", "value": 6, "unit": "patients"},
      {"measurement": "cycles until CR", "setting": "advanced solid tumors; patient with endometrial carcinoma, PIK3CA and PTEN mutations, complete PTEN loss, 0.8 mg/kg", "value": 10, "unit": "cycles"},
      {"measurement": "overall response rate", "setting": "advanced solid tumors; patients with solid tumors", "value": 6, "unit": "%"},
      {"measurement": "CR, PR, or stable disease lasting ≥6 cycles", "setting": "advanced solid tumors; solid tumors at MTD with complete PTEN loss, 3 of 7", "value": 43, "unit": "%"},
      {"measurement": "CR, PR, or stable disease", "setting": "advanced solid tumors; solid tumors at MTD without PTEN loss, seven patients", "value": "none"}
    ]}
  ]
}
